# Test results reported in PubChem BioAssay.
# Activity calls are given as the source filed them.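 Rule for the calls, unless noted: active = potentiation averaged over duplicate wells exceeding buffer-only control mean by more than 3 SD; inactive = the rest.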
# Test system: not listed separately
# Experiment: thallium flux activation in parental CHO cells, counter-screen for KCNQ1 potentiator project (AID 493006;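 active = duplicate-averaged activation above buffer control mean plus 5 SD of those controls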)
# Conditions: parental CHO-K1 cells, FluxOR thallium flux, at 10 µM; stronger effect = higher value
# In short: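 Assay system: Untransfected host CHO-K1 cells with FluxOR thallium dye | Probe or stimulus: Potassium/thallium depolarization pulse | Schedule: Overnight 37 °C plating, 90 min RT dye, 20 min compound | Detection: Kinetic thallium-flux fluorescence | Read-out: Max-minus-min fluorescence over baseline, percent of buffer-to-R-L3 span | Benchmarks: Low control buffer, high control R-L3 activator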
SMILES,outcome,activation
O=S1(=O)Nc2c(ccc3cccnc23)-c2ccccc21,inactive,
CC1(C)Cc2c(sc(/N=C/N3CCCCCC3)c2C#N)C(C)(C)N1,inactive,
COc1ccccc1CNCc1cccc(Oc2ccccc2)c1,inactive,
Fc1ccc(-c2csc(=S)[nH]2)cc1,,416% (active)
Cc1ccccc1NC(=O)C(=O)NNC(=O)COc1ccc2ccccc2c1,,232% (active)
Cc1ccc(Cn2ncc3c(NN)ncnc32)cc1,inactive,
COc1cc(CNCCN2CCOCC2)ccc1OCc1ccc(Cl)cc1Cl,inactive,
COc1cnc(-c2ccccn2)nc1Oc1ccccc1Cl,inactive,
CCc1ccc2[nH]c(C(=O)Nc3ccc(F)cc3Br)cc2c1,inactive,
O=C1NC(=S)S/C1=C\c1ccc2ccccc2c1,,234% (active)
Cc1ccc(OCc2n[nH]c(=S)n2-c2ccc(Br)cc2)cc1,inactive,
CCN=C1SC(CC(=O)Nc2ccccc2OCC)C(=O)N1CC (stereo not given),inactive,
Cc1nc(-c2nc(-c3c(C(=O)NNC(=O)c4ccc(Cl)cc4)noc3C)cs2)cs1,,140% (active)
CCOC(=O)C1=C(O)c2ccccc2C(=O)/C1=C\c1ccc(CC)cc1,,177% (active)
O=C(CNC(=O)C(c1ccccc1)c1ccccc1)N/N=C/c1ccc(O)cc1O,inactive,
C=CCn1c(O)c(N=NC(=S)Nc2cccc(C)c2)c2ccccc21,,225% (active)
O=[N+]([O-])c1cc(C(F)(F)F)ccc1Oc1cccnc1[N+](=O)[O-],inactive,
O=C(Nc1ccccc1F)C1C2C=CC3(O2)C1C(=O)N(c1cccnc1)C3C(=O)NC1CCCCC1 (stereo not given),inactive,
Cc1cccc(NC(=O)c2cccnc2)c1,inactive,
COC(=O)c1sc(NC(=S)NC(=O)c2ccccc2F)nc1C,inactive,

SMILES,outcome,activation
CC(/C=C1\SC(=S)N(c2ccc(C(=O)O)cc2)C1=O)=C\c1ccccc1,inactive,
NC(=O)CSc1nnc(-c2ccccc2Br)n1-c1cccc(C(F)(F)F)c1,inactive,
O=C(c1cccnc1)N1N=C2CCCCCC2C1(O)C(F)(F)F (stereo not given),inactive,
CCOC(=O)C1(CC2CCCCO2)CCN(Cc2cc3ccccc3[nH]2)CC1 (stereo not given),inactive,
O=C(NC(=S)NC1CCCCC1)c1ccc(Cl)cc1,,202% (active)
COC(=O)c1sc(NC(=S)NC(=O)c2ccc(C)cc2)nc1C,,172% (active)
O=Cc1cc2ccccc2nc1SCCCF,inactive,
OCCCCNCc1ccc(OCc2ccc(Cl)cc2)cc1,,220% (active)
CC(=O)Nc1cccc(/C(C)=N/NC(=O)c2ccc(Cl)cc2Cl)c1,inactive,
C/C(=N\NC(=S)Nc1ccc(C)cc1)c1cc2ccccc2o1,inactive,
CCC1CCC2(CC1)NC(CO)(CO)CO2 (stereo not given),inactive,
O=c1[nH]c(Nc2ccccc2)cc2cc(Br)ccc12,inactive,
CCCC(=O)Nc1cc(Cl)ccc1N1CCN(C(=O)CC)CC1,inactive,
Cn1c(O)c(N=Nc2nc(-c3ccccc3)cs2)c2ccccc21,,510% (active)
Cc1ccc(-n2cccc2/C=C2\C(=N)N3N=C(C(C)C)SC3=NC2=O)cc1,inactive,
CC(=O)c1c(C)[nH]c(C(=O)OCc2nc3ccsc3c(=O)[nH]2)c1C,inactive,
COc1cc(OC)cc(C(=O)NC(=S)N(Cc2ccccc2)C(C)C)c1,,294% (active)
COC(=O)c1cn(NC(=O)Cc2ccc(Cl)c(Cl)c2)c(=O)c2ccccc12,inactive,
Cc1ccc(-c2csc3ncnc(SCc4ccc(C(=O)O)cc4)c23)cc1,,197% (active)
CS(=O)(=O)N1CCC(C(=O)Nc2ccc(OCc3ccccc3)cc2)CC1,inactive,

# Target: Potassium voltage-gated channel subfamily KQT member 1 (Homo sapiens) (UniProt P51787)
# Sequence (P51787 whole entry, looked up): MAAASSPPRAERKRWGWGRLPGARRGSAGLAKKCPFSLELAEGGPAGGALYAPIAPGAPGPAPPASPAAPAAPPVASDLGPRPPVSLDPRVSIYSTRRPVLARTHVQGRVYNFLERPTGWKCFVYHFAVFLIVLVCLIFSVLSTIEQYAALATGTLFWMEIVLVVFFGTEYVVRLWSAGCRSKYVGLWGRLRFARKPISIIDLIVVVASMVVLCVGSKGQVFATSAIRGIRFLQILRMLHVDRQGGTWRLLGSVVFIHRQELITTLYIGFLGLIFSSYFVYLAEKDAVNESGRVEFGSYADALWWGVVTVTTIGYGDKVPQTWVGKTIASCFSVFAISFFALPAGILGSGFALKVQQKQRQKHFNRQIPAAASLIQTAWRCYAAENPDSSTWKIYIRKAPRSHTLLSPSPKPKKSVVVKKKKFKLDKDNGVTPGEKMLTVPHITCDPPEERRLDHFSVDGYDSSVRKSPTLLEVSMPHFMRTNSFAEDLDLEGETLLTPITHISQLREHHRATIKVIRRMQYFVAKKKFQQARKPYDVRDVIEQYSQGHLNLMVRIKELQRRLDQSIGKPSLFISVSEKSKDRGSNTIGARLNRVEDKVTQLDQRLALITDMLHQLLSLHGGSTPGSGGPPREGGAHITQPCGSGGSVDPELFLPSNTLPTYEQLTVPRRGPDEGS
# Experiment: KCNQ1 potassium channel potentiators, confirmation, FluxOR thallium flux, CHO cells, duplicates (AID 493007);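 for outcome: cells depolarized by a potassium plus thallium sulfate stimulus after compound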
# Conditions: KCNQ1 cell line, FluxOR thallium flux fluorescence, at 10 µM; stronger effect = higher value, % of reference activator effect, buffer zero
# In short: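 Material: KCNQ1-expressing CHO cell line; Incubation: FluxOR dye loading 90 min, compound exposure 20 min, room temperature; Detection: FluxOR Tl+ flux fluorescence, 10 s baseline plus 110 s recording; Read-out: percent activation between buffer and R-L3 responses; Control set: buffer-only wells as 0% and R-L3 activator as 100%; Replication: duplicate wells per compound.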
SMILES,potentiation,outcome
O=S1(=O)Nc2c(ccc3cccnc23)-c2ccccc21,21% (active),
CC1(C)Cc2c(sc(/N=C/N3CCCCCC3)c2C#N)C(C)(C)N1,,inactive
COc1ccccc1CNCc1cccc(Oc2ccccc2)c1,,inactive
Fc1ccc(-c2csc(=S)[nH]2)cc1,120% (active),
Cc1ccccc1NC(=O)C(=O)NNC(=O)COc1ccc2ccccc2c1,93.5% (active),
Cc1ccc(Cn2ncc3c(NN)ncnc32)cc1,,inactive
COc1cc(CNCCN2CCOCC2)ccc1OCc1ccc(Cl)cc1Cl,,inactive
COc1cnc(-c2ccccn2)nc1Oc1ccccc1Cl,,inactive
CCc1ccc2[nH]c(C(=O)Nc3ccc(F)cc3Br)cc2c1,,inactive
O=C1NC(=S)S/C1=C\c1ccc2ccccc2c1,82% (active),
Cc1ccc(OCc2n[nH]c(=S)n2-c2ccc(Br)cc2)cc1,22.5% (active),
CCN=C1SC(CC(=O)Nc2ccccc2OCC)C(=O)N1CC (stereo not given),,inactive
Cc1nc(-c2nc(-c3c(C(=O)NNC(=O)c4ccc(Cl)cc4)noc3C)cs2)cs1,54.5% (active),
CCOC(=O)C1=C(O)c2ccccc2C(=O)/C1=C\c1ccc(CC)cc1,114% (active),
O=C(CNC(=O)C(c1ccccc1)c1ccccc1)N/N=C/c1ccc(O)cc1O,,inactive
C=CCn1c(O)c(N=NC(=S)Nc2cccc(C)c2)c2ccccc21,77% (active),
O=[N+]([O-])c1cc(C(F)(F)F)ccc1Oc1cccnc1[N+](=O)[O-],,inactive
O=C(Nc1ccccc1F)C1C2C=CC3(O2)C1C(=O)N(c1cccnc1)C3C(=O)NC1CCCCC1 (stereo not given),,inactive
Cc1cccc(NC(=O)c2cccnc2)c1,,inactive
COC(=O)c1sc(NC(=S)NC(=O)c2ccccc2F)nc1C,,inactive

SMILES,potentiation,outcome
CC(/C=C1\SC(=S)N(c2ccc(C(=O)O)cc2)C1=O)=C\c1ccccc1,,inactive
NC(=O)CSc1nnc(-c2ccccc2Br)n1-c1cccc(C(F)(F)F)c1,43.5% (active),
O=C(c1cccnc1)N1N=C2CCCCCC2C1(O)C(F)(F)F (stereo not given),,inactive
CCOC(=O)C1(CC2CCCCO2)CCN(Cc2cc3ccccc3[nH]2)CC1 (stereo not given),,inactive
O=C(NC(=S)NC1CCCCC1)c1ccc(Cl)cc1,262% (active),
COC(=O)c1sc(NC(=S)NC(=O)c2ccc(C)cc2)nc1C,50.5% (active),
O=Cc1cc2ccccc2nc1SCCCF,,inactive
OCCCCNCc1ccc(OCc2ccc(Cl)cc2)cc1,292% (active),
CC(=O)Nc1cccc(/C(C)=N/NC(=O)c2ccc(Cl)cc2Cl)c1,,inactive
C/C(=N\NC(=S)Nc1ccc(C)cc1)c1cc2ccccc2o1,97% (active),
CCC1CCC2(CC1)NC(CO)(CO)CO2 (stereo not given),,inactive
O=c1[nH]c(Nc2ccccc2)cc2cc(Br)ccc12,,inactive
CCCC(=O)Nc1cc(Cl)ccc1N1CCN(C(=O)CC)CC1,,inactive
Cn1c(O)c(N=Nc2nc(-c3ccccc3)cs2)c2ccccc21,385% (active),
Cc1ccc(-n2cccc2/C=C2\C(=N)N3N=C(C(C)C)SC3=NC2=O)cc1,23.5% (active),
CC(=O)c1c(C)[nH]c(C(=O)OCc2nc3ccsc3c(=O)[nH]2)c1C,,inactive
COc1cc(OC)cc(C(=O)NC(=S)N(Cc2ccccc2)C(C)C)c1,150% (active),
COC(=O)c1cn(NC(=O)Cc2ccc(Cl)c(Cl)c2)c(=O)c2ccccc12,,inactive
Cc1ccc(-c2csc3ncnc(SCc4ccc(C(=O)O)cc4)c23)cc1,36.5% (active),
CS(=O)(=O)N1CCC(C(=O)Nc2ccc(OCc3ccccc3)cc2)CC1,,inactive
